Measurements as given in ChEMBL document CHEMBL1136915 (Bioorg Med Chem Lett, 2009).

Experiments:
[1] = Nitric oxide release in phosphate buffer at pH 7.4 incubated at 37 degC after 1.5 hrs; parameters: concentration or dose not given beside the values; conditions: pH 7.4, 1.5 h
Serum = experiment: Nitric oxide release in rat serum containing phosphate buffer at pH 7.4 incubated at 37 degC after 1.5 hrs; conditions: pH 7.4, 1.5 h
[2] = Nitric oxide release in phosphate buffer containing 5 mM L-cysteine at pH 7.4 incubated at 37 degC after 1.5 hrs; conditions: pH 7.4, 1.5 h
Rattus norvegicus [3] = experiment: Antiinflammatory activity against carrageenan-induced rat inflammation model assessed as inhibition of paw edema at 327 umol/kg, po after 3 hrs; format: functional
How it was run: (§1)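 Test compound was given orally to rats at the stated dose (µmol/kg), followed by carrageenan-induced paw edema.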

Rattus norvegicus [4] = experiment: Antiinflammatory activity against carrageenan-induced rat inflammation model assessed as inhibition of paw edema at 714 umol/kg, po after 3 hrs; format: functional
How it was run: as §1

[5] = molecular target: T1, Prostaglandin G/H synthase 1 (Ovis aries, UniProt P05979); experiment: Inhibition of ovine COX1 by enzyme immunoassay
T1 sequence (P05979 whole entry): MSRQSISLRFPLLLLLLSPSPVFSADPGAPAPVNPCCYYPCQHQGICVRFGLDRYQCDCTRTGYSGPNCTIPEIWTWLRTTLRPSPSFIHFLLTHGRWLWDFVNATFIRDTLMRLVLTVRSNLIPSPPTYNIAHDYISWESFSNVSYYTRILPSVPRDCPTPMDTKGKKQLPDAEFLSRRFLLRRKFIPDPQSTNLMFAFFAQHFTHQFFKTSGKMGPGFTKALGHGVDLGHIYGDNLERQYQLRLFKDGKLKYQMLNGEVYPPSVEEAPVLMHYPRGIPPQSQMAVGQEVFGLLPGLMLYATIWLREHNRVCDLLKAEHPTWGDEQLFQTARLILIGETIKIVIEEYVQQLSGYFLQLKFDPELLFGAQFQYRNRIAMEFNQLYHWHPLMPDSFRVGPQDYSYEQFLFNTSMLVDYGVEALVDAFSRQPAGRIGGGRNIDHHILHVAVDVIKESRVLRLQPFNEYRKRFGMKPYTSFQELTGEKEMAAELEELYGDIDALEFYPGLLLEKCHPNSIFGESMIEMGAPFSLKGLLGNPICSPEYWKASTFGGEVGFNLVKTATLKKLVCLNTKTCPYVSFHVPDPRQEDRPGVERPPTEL
How it was run: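 COX inhibition was measured in vitro with an enzyme immunoassay kit. COX-2 selectivity index = COX-1 IC50/COX-2 IC50.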

[6] = molecular target: T2, Prostaglandin G/H synthase 2 (Homo sapiens, UniProt P35354); experiment: Inhibition of human COX2 by enzyme immunoassay
T2 sequence (P35354 whole entry): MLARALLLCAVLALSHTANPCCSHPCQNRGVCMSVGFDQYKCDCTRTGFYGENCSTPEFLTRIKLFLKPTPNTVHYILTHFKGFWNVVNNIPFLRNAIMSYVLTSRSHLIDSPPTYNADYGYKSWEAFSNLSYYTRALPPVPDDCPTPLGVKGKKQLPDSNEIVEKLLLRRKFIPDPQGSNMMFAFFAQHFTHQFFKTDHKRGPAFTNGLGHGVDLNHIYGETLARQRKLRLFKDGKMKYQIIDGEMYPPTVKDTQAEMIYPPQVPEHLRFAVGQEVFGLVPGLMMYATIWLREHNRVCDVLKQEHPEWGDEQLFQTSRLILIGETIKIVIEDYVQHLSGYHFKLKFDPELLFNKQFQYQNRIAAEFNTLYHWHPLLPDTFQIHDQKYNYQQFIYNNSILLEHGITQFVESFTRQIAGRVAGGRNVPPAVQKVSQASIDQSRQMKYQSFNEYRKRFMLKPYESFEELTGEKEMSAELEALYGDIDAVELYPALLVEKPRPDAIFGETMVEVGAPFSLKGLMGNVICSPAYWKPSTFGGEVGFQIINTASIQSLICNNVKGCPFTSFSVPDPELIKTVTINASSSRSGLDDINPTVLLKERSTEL
How it was run: (§2)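 COX inhibition was measured in vitro with an enzyme immunoassay kit. IC50 is the mean of two determinations, with deviation from the mean <10%. COX-2 selectivity index = COX-1 IC50/COX-2 IC50.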

[7] = Selectivity ratio of IC50 for ovine COX1 to IC50 for human COX2
How it was run: as §2

Rattus norvegicus [8] = experiment: Antiinflammatory activity against carrageenan-induced rat inflammation model assessed as inhibition of paw edema at 11.7 umol/kg, po after 3 hrs; format: functional
How it was run: as §1

Rattus norvegicus [9] = experiment: Antiinflammatory activity against carrageenan-induced rat inflammation model assessed as inhibition of paw edema at 357 umol/kg, po after 3 hrs; format: functional
How it was run: as §1

Row | Compound | Activity [1] [%] | Activity (Serum) [%] | Activity [2] [%] | IC50 [5] [µM] | IC50 [6] [µM] | Ratio IC50 [7] | inhibition in vivo at 327 µmol/kg (Rattus norvegicus [3]) [%] | inhibition in vivo at 714 µmol/kg (Rattus norvegicus [4]) [%] | inhibition in vivo at 11.7 µmol/kg (Rattus norvegicus [8]) [%] | inhibition in vivo at 357 µmol/kg (Rattus norvegicus [9]) [%]
1 | O=[N+]([O-])OCC(CO[N+](=O)[O-])O[N+](=O)[O-] [NITROGLYCERIN] | 2.8 |  | 10.1 |  |  |  |  |  |  | 
2 | CC(C)Cc1ccc(C(C)C(=O)O)cc1 (stereo not drawn) [IBUPROFEN] |  |  |  |  |  |  | 50 |  |  | 
3 | CC(=O)Oc1ccccc1C(=O)O [ASPIRIN] |  |  |  |  |  |  |  | 50 |  | 
4 | COc1ccc2c(c1)c(CC(=O)OC(CO[N+](=O)[O-])CO[N+](=O)[O-])c(C)n2C(=O)c1ccc(Cl)cc1 | 3.8 |  | 7.4 | > 100 | 0.6 | > 166 |  |  | 42.2 | 
5 | COc1ccc2c(c1)c(CC(=O)O)c(C)n2C(=O)c1ccc(Cl)cc1 [INDOMETHACIN] |  |  |  |  |  |  |  |  | 50 | 
6 | CC(=O)Oc1ccccc1C(=O)OC(CO[N+](=O)[O-])CO[N+](=O)[O-] | 3.6 |  | 7.8 | > 100 | 7.7 | > 13 |  |  |  | 30.5

The next lines start with results.

Row | Activity [1] [%] | Activity (Serum) [%] | Activity [2] [%] | IC50 [5] [µM] | IC50 [6] [µM] | Ratio IC50 [7] | Compound | inhibition in vivo at 327 µmol/kg (Rattus norvegicus [3]) [%] | inhibition in vivo at 714 µmol/kg (Rattus norvegicus [4]) [%] | inhibition in vivo at 11.7 µmol/kg (Rattus norvegicus [8]) [%] | inhibition in vivo at 357 µmol/kg (Rattus norvegicus [9]) [%]
7 | 84.5 | 84.8 |  |  |  |  | [Na+].[O-]/N=[N+](\[O-])N1CCC[C@H]1CO |  |  |  | 
8 | 7.4 | 50.6 |  | > 100 | 2.2 | > 45 | CC(=O)OCO/N=[N+](\[O-])N1CCC[C@H]1COC(=O)c1ccccc1OC(C)=O |  |  |  | 23.7
9 | 4.4 | 79.5 |  | > 100 | 6.4 | > 15 | CC(=O)OCO/N=[N+](\[O-])N1CCC[C@H]1COC(=O)C(C)c1ccc(CC(C)C)cc1 (stereo partly drawn) | 57.1 |  |  | 
10 | 3.4 |  | 6.8 | > 100 | 1.7 | > 58 | CC(C)Cc1ccc(C(C)C(=O)OC(CO[N+](=O)[O-])CO[N+](=O)[O-])cc1 (stereo not drawn) | 59.1 |  |  | 
11 | 7.9 | 80.7 |  | > 100 | 9.3 | > 10 | COc1ccc2c(c1)c(CC(=O)OC[C@@H]1CCCN1/[N+]([O-])=N/OCOC(C)=O)c(C)n2C(=O)c1ccc(Cl)cc1 |  |  | 53.6 | 
